One compound from ChEMBL document CHEMBL4431316, “New 6-Aminoquinoxaline Derivatives with Neuroprotective Effect on Dopaminergic Neurons in Cellular and Animal Parkinson Disease Models” (J Med Chem, 2016) can be followed below.

Active and inactive are the calls of the source. No cut-off for these calls is given here.

Assay [1] in a line: Neuroprotective activity in Sprague-Dawley rat DA neuron death PD model assessed as survival of Th immunopositive cells at 10 uM after 10 days by immunofluorescence assay relative to control. Format: functional. The note with it: 240 h, read-out: Survival. The gist of the method: (§1)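 Midbrain cultures in which DA neurons die spontaneously and selectively through a mechanism involving immature astrocytes and calcium dyshomeostasis. Compounds were present for 10 days in vitro, screened at 50 µM (100 µM for one analog) and retested at 10 µM. dbcAMP 1 mM served as reference. Surviving TH+ neurons were counted and expressed as % of corresponding untreated control cultures.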

In assay [2] the test system is Mus musculus. The assay can be described thus: Neuroprotective activity against MPTP-induced C57BL/6 mouse DA neuron toxicity model assessed as restoration of striatal DA level at 50 mg/kg/day, po bid pretreated for 3 days followed by MPTP challenge and further administration of compound up to day 11 by HPLC method. Format: functional, organism-based.
Assay [3] concerns Mus musculus. Put plainly: Neuroprotective activity against MPTP-induced C57BL/6 mouse DA neuron toxicity model assessed as restoration of striatal DA level at 25 mg/kg/day, po bid pretreated for 3 days followed by MPTP challenge and further administration of compound up to day 11 by HPLC method (reference value: 28 +/- 2%). The class given is functional.
Assay [4] is filed under the species Rattus norvegicus. The assay can be described thus: Neuritogenic activity in Sprague-Dawley rat DA neuron death PD model assessed as development of neurite network in Th immunopositive cells at 10 to 50 uM after 10 days by microscopic analysis relative to control. The class given is functional, cell-based. In outline: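 Midbrain cultures treated or not with test compound (10-50 µM) for 10 DIV, then immunostained for TH. Neuritic network of TH+ neurons examined microscopically against control neurons. DbcAMP 1 mM as reference protective molecule.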

The species entered for assay [5] is Rattus norvegicus. The assay can be described thus: Neuroprotective activity in Sprague-Dawley rat DA neuron death PD model assessed as inhibition of calcium mobilization at 50 uM after 10 days in presence of L-type voltage gated calcium channel blocker nifedipine. The class given is functional.
For assay [6], the system named is Mus musculus. The assay can be described thus: Neuroprotective activity against MPTP-induced C57BL/6 mouse SN DA neuron toxicity model assessed as survival of Th immunopositive cells at 50 mg/kg/day, po bid pretreated for 3 days followed by MPTP challenge and further administration of compound up to day 11 by immunohistochemical analysis relative to control. The class given is functional. The note with it: C57BL/6, po. The gist of the method:
(§2)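 C57BL/6 mice given sub-chronic MPTP treatment. Test agent given per os twice daily (2x25 or 2x50 mg/kg/day) for 11 days. TH+ neurons counted in one hemisphere per mouse. Expressed as % of vehicle-treated mice, mean ± SEM, n=9-12.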

Assay [7] concerns Mus musculus. The assay can be described thus: Neuroprotective activity against MPTP-induced C57BL/6 mouse DA neuron toxicity model assessed as restoration of striatal HVA level at 50 mg/kg/day, po bid pretreated for 3 days followed by MPTP challenge and further administration of compound up to day 11 by HPLC method. Format: functional, organism-based.
Assay [8] is filed under the species Rattus norvegicus. The assay can be described thus: Neuroprotective activity in Sprague-Dawley rat DA neuron death PD model assessed as survival of Th immunopositive cells treated at 10 to 50 uM in presence of GDNF for 10 days followed by deprivation of GDNF for next 5 days by immunofluorescence assay. The class given is functional. In outline: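 Midbrain cultures kept with GDNF (20 ng/ml) for 10 days, then deprived of GDNF from 11 to 15 DIV, with test compound 10-50 µM. TH+ neurons counted and compared with cultures kept on GDNF to 15 DIV. P < 0.05 vs GDNF-treated and vs GDNF-deprived cultures.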

Assay [9] relates to Mus musculus. The assay can be described thus: Neuroprotective activity against MPTP-induced C57BL/6 mouse DA neuron toxicity model assessed as restoration of striatal HVA level at 25 mg/kg/day, po bid pretreated for 3 days followed by MPTP challenge and further administration of compound up to day 11 by HPLC method (reference value: 53 +/- 3%). Format: functional.
The species named for assay [10] is Rattus norvegicus. The assay can be described thus: Neuroprotective activity in Sprague-Dawley rat DA neuron death PD model assessed as increase in [2,5,6-3H]DA uptake at 10 to 50 uM after 10 days by liquid scintillation counting spectrometric analysis. Format: functional. The gist of the method:
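Midbrain cultures in which DA neurons die spontaneously and selectively. Treated with test compound (10-50 µM) or dbcAMP (1 mM, reference) up to 10 DIV. Tritium-labeled DA uptake quantified as a marker of DA cell function and differentiation. Uptake rate per TH+ neuron also derived. *P < 0.05 vs control.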

Assay [11] has as its system Astrocyte. The assay can be described thus: Neuroprotective activity in Sprague-Dawley rat astrocytes assessed as effect on vimentin positive cell density and morphology at 10 uM by fluorescence microscopic method. Format: functional, cell-based. The gist of the method: (§3)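 Midbrain cultures labelled for vimentin, a glial marker. Density and morphology of glial cells scored semi-quantitatively by fluorescence microscopy. Compounds tested at 10 and 50 µM, one at 100 µM; dbcAMP as reference.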

Assay [12] relates to Astrocyte. Put plainly: Neuroprotective activity in Sprague-Dawley rat astrocytes assessed as [methyl-3H]thymidine incorporation at 10 to 50 uM after 8 days by liquid scintillation counting assay relative to control. Format: functional. The gist of the method:
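Glial proliferation in midbrain cultures measured as [methyl-3H]-thymidine incorporation at 8 DIV, with test compound 10-50 µM. DbcAMP 1 mM as positive control. Expressed as % of control.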
For orientation: Incorporation of labelled thymidine or its analogues reports DNA synthesis.

Assay [13] deals with Mus musculus. The assay can be described thus: Neuroprotective activity against MPTP-induced C57BL/6 mouse SN DA neuron toxicity model assessed as survival of Th immunopositive cells at 25 mg/kg/day, po bid pretreated for 3 days followed by MPTP challenge and further administration of compound up to day 11 by immunohistochemical analysis (reference value: 61 +/- 5%). Format: functional. As to conditions: C57BL/6, po. In outline: as §2

The test system of assay [14] is Mus musculus. Put plainly: Neuroprotective activity against MPTP-induced C57BL/6 mouse DA neuron toxicity model assessed as reduction of striatal DA turnover at 25 mg/kg/day, po bid pretreated for 3 days followed by MPTP challenge and further administration of compound up to day 11 by HPLC method. Also on record: scale not given: the % may be the effect or the level left. Format: functional.

Assay [15] in a line: Neuroprotective activity in Sprague-Dawley rat DA neuron death PD model assessed as survival of Th immunopositive cells at 50 uM after 10 days by immunofluorescence assay. The class given is functional. As to conditions: 240 h, read-out: Survival. In outline: as §1
The target of assay [16] is T1, Amine oxidase [flavin-containing] B (Rattus norvegicus, UniProt P19643).
T1 sequence (P19643 whole entry): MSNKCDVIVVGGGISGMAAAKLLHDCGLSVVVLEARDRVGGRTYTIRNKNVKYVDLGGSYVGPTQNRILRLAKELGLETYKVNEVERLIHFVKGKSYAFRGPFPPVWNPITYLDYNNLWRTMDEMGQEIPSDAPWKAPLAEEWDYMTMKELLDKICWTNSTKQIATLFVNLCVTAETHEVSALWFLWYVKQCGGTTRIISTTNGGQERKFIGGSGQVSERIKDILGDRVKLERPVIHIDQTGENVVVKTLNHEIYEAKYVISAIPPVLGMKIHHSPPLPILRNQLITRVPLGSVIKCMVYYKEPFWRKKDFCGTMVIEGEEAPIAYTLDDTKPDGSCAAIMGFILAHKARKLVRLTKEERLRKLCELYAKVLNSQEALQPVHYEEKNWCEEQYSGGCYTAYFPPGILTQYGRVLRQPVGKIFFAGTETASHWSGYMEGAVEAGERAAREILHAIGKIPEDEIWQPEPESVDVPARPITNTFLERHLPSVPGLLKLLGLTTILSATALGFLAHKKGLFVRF
Put plainly: Inhibition of rat mitochondrial MAO-B using DAB as substrate incubated for 30 mins by HPLC analysis.

Assay [17] is filed under the species Rattus norvegicus. The assay can be described thus: Neuroprotective activity in Sprague-Dawley rat DA neuron death PD model assessed as survival of Th immunopositive cells at 50 uM after 10 days in presence of anti-GDNF antibody by immunofluorescence assay. Format: functional.
Assay [18] relates to Mus musculus. Put plainly: Neuroprotective activity against MPTP-induced C57BL/6 mouse DA neuron toxicity model assessed as decrease in striatal DOPAC level at 50 mg/kg/day, po bid pretreated for 3 days followed by MPTP challenge and further administration of compound up to day 11 by HPLC method. The class given is functional, organism-based.
For assay [19], the species on record is Rattus norvegicus. The assay can be described thus: Neuroprotective activity in Sprague-Dawley rat DA neuron death PD model assessed as inhibition of calcium mobilization at 50 uM after 10 days in presence of RyR channel blocker dantrolene. The class given is functional.
In assay [20] the test system is Astrocyte. Put plainly: Neuroprotective activity in Sprague-Dawley rat astrocytes assessed as effect on vimentin positive cell density and morphology at 50 uM by fluorescence microscopic method. Format: functional, cell-based. The gist of the method:
as §3

Assay [21] is filed under the species Rattus norvegicus. The assay can be described thus: Antioxidant activity in Sprague-Dawley rat DA neuron assessed as reduction in ferrous iron-mediated neuron death at 5 uM. Format: functional. In outline:
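Midbrain cultures with DA cell death driven by a Fenton-type reaction, ferrous iron reacting with molecular oxygen in the medium (chronic oxidative stress). Test compound 1-10 µM; desferrioxamine 10 µM as positive control. Readout is DA neuron (TH+) survival. P < 0.05 vs control cultures.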

In general, IC50 refers to the concentration needed to halve the response being measured. `Nc1ccc2ncc(-c3ccccc3)nc2c1`: the viability at 10 µM in [1] is 152%. For the same compound, the outcome in the assay on Mus musculus [2], in the assay listed under Rattus norvegicus [4], in the assay on Mus musculus [7], in the assay filed under Rattus norvegicus [8], in the assay listed under Rattus norvegicus [10] and in the assay filed under Rattus norvegicus [17] was Active. The result in the assay on Mus musculus [18] and in the assay listed under Rattus norvegicus [21] was Active. The Activity in the assay on Mus musculus [3] came to 39%; in the assay on Mus musculus [9], 64%; in the assay with Astrocyte [12] it was 93.8%; in the assay on Mus musculus [14], 36%. The inhibition entry in the assay filed under Rattus norvegicus [5] was “Active”. In the assay on Mus musculus [6], the survival at 50 mg/kg/day turned out to be 91%. The result in the assay with Astrocyte [11] and in the assay with Astrocyte [20] was inactive. The survival at 25 mg/kg/day with Mus musculus [13] was 78%. Further, in assay [15], the viability at 50 µM was 226%. Also, in [16], half-maximal inhibition (IC50) required 513 µM. Also, the inhibition result in the assay listed under Rattus norvegicus [19] is “inactive”.
